In ChEMBL document CHEMBL2169815, “Synthesis and structure-activity relationships of lapacho analogues. 1. Suppression of human keratinocyte hyperproliferation by 2-substituted naphtho[2,3-b]furan-4,9-diones, activation by enzymatic one- and two-electron reduction, and intracellular generation of superoxide” (J Med Chem, 2012):

How the values were obtained:
HaCaT [1] = test: Antihyperproliferative activity against human HaCaT cells after 48 hrs by phase contrast microscopy; type: functional, cell-based
Method in brief: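 HaCaT keratinocytes were exposed for 48 h, then dispersed cells were counted under phase contrast. Inhibition was (1 − test/control) × 100, with test N = 3 and control N = 6–8, checked by Student's t test (P < 0.05). IC50 came from nonlinear regression.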

HaCaT [2] = test: Cytotoxicity against human HaCaT cells assessed as LDH release at 2 uM after 4 hrs by UV method; type: cell-based
Method in brief: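 HaCaT cells were given compound at 2 μM for 4 h at 37 °C. Extracellular LDH in the supernatant was read by the UV method with pyruvate and NADH and reported as mU/mL. Vehicle control was 0.2% DMSO in medium; Brij 35 plus ultrasound was the positive control. N = 3.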

HaCaT [3] = test: Activity in dicoumarol-treated human HaCaT cells assessed as superoxide generation by flow cytometry (reference value: 407.59 +/- 68.7 ); type: functional
HaCaT [4] = test: Ratio of compound IC50 to anthralin IC50 for human HaCaT cells; type: functional
HaCaT [5] = test: Induction of superoxide generation in human HaCaT cells at 5 micomol/L after 18 hrs by flow cytometry (reference value: 367.5 +/- 80.1 ); type: functional
Method in brief: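 HaCaT cells grown 24 h at 37 °C in DMEM with 10% FBS, then given compound at 5 μM for 18 h (0.1% DMSO final). DHE loaded for 30 min in the dark. Cells trypsinized and 2-OH-E⁺ fluorescence measured by flow cytometry (FL2, 550–600 nm) on 10000 live cells, dead cells gated out. Mean fluorescence intensity, mean ± SD, N = 3. DMSO-only control.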

[6] = biological target: T1, NADPH--cytochrome P450 reductase (Homo sapiens, UniProt P16435); test: Activity of human recombinant cytochrome P450 reductase assessed as rate of superoxide generation measuring SOD-inhibitable reduction of succinoylated cytochrome c per 2 mU enzyme at 100 umol/ml by spectrophotometry in presence of catalase and DTPA (reference value: 0.2 +/- 0.1 micomol/L/min)
T1 sequence (P16435 whole entry): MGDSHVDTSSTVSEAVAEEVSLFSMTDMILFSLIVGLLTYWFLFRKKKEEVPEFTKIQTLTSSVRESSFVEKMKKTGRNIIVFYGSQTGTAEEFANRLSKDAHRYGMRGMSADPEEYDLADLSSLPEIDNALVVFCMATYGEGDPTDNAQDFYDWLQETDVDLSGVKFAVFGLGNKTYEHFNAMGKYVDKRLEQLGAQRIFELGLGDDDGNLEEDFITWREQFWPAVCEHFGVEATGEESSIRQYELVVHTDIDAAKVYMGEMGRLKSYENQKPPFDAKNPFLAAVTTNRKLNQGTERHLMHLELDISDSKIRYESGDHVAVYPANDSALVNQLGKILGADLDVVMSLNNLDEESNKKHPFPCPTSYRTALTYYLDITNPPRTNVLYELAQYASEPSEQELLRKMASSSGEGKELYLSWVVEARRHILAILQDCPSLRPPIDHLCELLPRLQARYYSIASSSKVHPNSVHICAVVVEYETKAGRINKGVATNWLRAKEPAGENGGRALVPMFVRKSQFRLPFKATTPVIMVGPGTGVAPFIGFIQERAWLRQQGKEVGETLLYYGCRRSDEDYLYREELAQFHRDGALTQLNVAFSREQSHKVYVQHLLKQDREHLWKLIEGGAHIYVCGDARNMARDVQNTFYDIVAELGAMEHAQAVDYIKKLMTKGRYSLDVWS

HaCaT [7] = test: Ratio of compound IC50 to beta-lapachone IC50 for human HaCaT cells; type: functional
[8] = biological target: NQO1 protein (Homo sapiens) (UniProt Q3B792); test: Activity of human recombinant NQO-1 assessed as rate of superoxide generation measuring SOD-inhibitable reduction of succinoylated cytochrome c per unit enzyme at 25 umol/ml by spectrophotometry in presence of catalase and DTPA (reference value: 0.2 +/- 0.1 micomol/L/min)
NQO1 protein (Homo sapiens), sequence (Q3B792 as listed by the source): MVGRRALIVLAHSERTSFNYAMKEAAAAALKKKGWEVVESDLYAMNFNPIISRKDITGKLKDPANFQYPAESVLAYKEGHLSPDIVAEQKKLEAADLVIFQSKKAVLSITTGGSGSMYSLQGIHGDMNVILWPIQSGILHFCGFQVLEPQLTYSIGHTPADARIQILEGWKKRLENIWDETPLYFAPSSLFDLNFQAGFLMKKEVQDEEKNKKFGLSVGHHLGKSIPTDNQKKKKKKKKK

HaCaT [9] = test: Induction of superoxide generation in human HaCaT cells at 50 uM after 30 min by flow cytometry (reference value: 7.1 +/- 5.2 ); type: functional

| Structure (SMILES) | IC50 (HaCaT [1]) | Activity (HaCaT [2]) | also measured |
| --- | --- | --- | --- |
| O=Cc1cc2c(o1)C(=O)c1ccccc1C2=O | 2.76 µM | 186 mU/ml | – |
| CCOC(=O)/C=C/c1cc2c(o1)C(=O)c1ccccc1C2=O | 2.51 µM | – | – |
| CC(C)COC(=O)c1cc2c(o1)C(=O)c1ccccc1C2=O | 2.86 µM | – | – |
| O=C(c1cccnc1)c1cc2c(o1)C(=O)c1ccccc1C2=O | 0.37 µM | 202 mU/ml | – |
| O=C1c2ccccc2C(=O)c2oc([N+](=O)[O-])cc21 | 2 µM | – | – |
| CCc1noc(-c2cc3c(o2)C(=O)c2ccccc2C3=O)n1 | 0.17 µM | 157 mU/ml | Flu intensity (HaCaT [3]): 1279; Ratio IC50 (HaCaT [4]): 4; Flu intensity (HaCaT [5]): 1287; Activity [6]: 1.8 µmol/L/min; Ratio IC50 (HaCaT [7]): 5; Activity [8]: 1.9 µmol/L/min; Flu intensity (HaCaT [9]): 17 |
| CCC(=O)c1cc2c(o1)C(=O)c1ccccc1C2=O | 0.63 µM | 270 mU/ml | – |
| CC(=O)Oc1c2ccccc2c(OC(C)=O)c2oc(C(=O)c3ccccc3)cc12 | 0.92 µM | 193 mU/ml | – |
| O=C(c1ccco1)c1cc2c(o1)C(=O)c1ccccc1C2=O | 0.55 µM | 167 mU/ml | – |
| O=C(OCc1ccccc1)c1cc2c(o1)C(=O)c1ccccc1C2=O | > 30 µM | – | – |
| COc1c2ccccc2c(OC)c2oc(C(=O)c3ccccc3)cc12 | > 30 µM | – | – |
| O=C1c2ccccc2C(=O)c2oc(/C=C/c3ccccc3)cc21 | > 30 µM | – | – |
| O=C(O)/C=C/c1cc2c(o1)C(=O)c1ccccc1C2=O | > 30 µM | – | – |
| CCC(=O)c1cc2c(OC(C)=O)c3ccccc3c(OC(C)=O)c2o1 | 0.8 µM | 185 mU/ml | – |
| CCOC(=O)C(=Cc1cc2c(o1)C(=O)c1ccccc1C2=O)C(=O)OCC | 1.11 µM | 186 mU/ml | – |
| Cc1cc2c(o1)C(=O)c1ccccc1C2=O | 7.54 µM | – | Flu intensity (HaCaT [3]): 830.9; Flu intensity (HaCaT [5]): 420.2; Activity [6]: 1.2 µmol/L/min; Activity [8]: 0.2 µmol/L/min; Flu intensity (HaCaT [9]): 6.4 |
| O=C(OC1CCCCC1)c1cc2c(o1)C(=O)c1ccccc1C2=O | 2.93 µM | – | – |
| O=C(Oc1ccccc1)c1cc2c(o1)C(=O)c1ccccc1C2=O | > 30 µM | – | – |
| O=C1c2ccccc2C(=O)c2oc(-c3nnn[nH]3)cc21 | > 30 µM | 380 mU/ml | – |
| CC1(C)CCC2=C(O1)c1ccccc1C(=O)C2=O [LAPACHONE] | 0.9 µM | 268 mU/ml | – |

| Structure (SMILES) | IC50 (HaCaT [1]) | Activity (HaCaT [2]) | also measured |
| --- | --- | --- | --- |
| O=C(OCc1ccco1)c1cc2c(o1)C(=O)c1ccccc1C2=O | 8.23 µM | – | – |
| O=C(c1cc2c(o1)C(=O)c1ccccc1C2=O)c1cccs1 | 0.67 µM | 169 mU/ml | – |
| O=C(O)c1cc2c(o1)C(=O)c1ccccc1C2=O | > 30 µM | – | – |
| N#Cc1ccc(/C=C/c2cc3c(o2)C(=O)c2ccccc2C3=O)cc1 | 7.73 µM | – | – |
| O=C1c2ccccc2C(=O)c2oc(/C=N/O)cc21 | 2.34 µM | – | – |
| CCC(=O)c1cc2c(OC)c3ccccc3c(OC)c2o1 | > 30 µM | – | – |
| CCN(CC)C(=O)c1cc2c(o1)C(=O)c1ccccc1C2=O | 0.24 µM | 226 mU/ml | – |
| N#Cc1cc2c(o1)C(=O)c1ccccc1C2=O | 0.89 µM | 181 mU/ml | – |
| CCOC(=O)c1cc2c(o1)C(=O)c1ccccc1C2=O | 0.61 µM | 187 mU/ml | – |
| O=C(c1ccccc1)c1cc2c(o1)C(=O)c1ccccc1C2=O | 0.72 µM | 318 mU/ml | – |
| O=C1c2c(O)cccc2Cc2cccc(O)c21 [ANTHRALIN] | – | 239 mU/ml | – |
| CC(=O)c1cc2c(o1)C(=O)c1ccccc1C2=O [NAPABUCASIN] | – | 255 mU/ml | Flu intensity (HaCaT [3]): 741.4; Flu intensity (HaCaT [5]): 725.5; Activity [6]: 3 µmol/L/min; Activity [8]: 1.4 µmol/L/min; Flu intensity (HaCaT [9]): 20.5 |
| CCCOC(=O)c1cc2c(o1)C(=O)c1ccccc1C2=O | 1.32 µM | – | – |
| CCc1cc2c(o1)C(=O)c1ccccc1C2=O | 12.2 µM | – | – |
| CC1=CC(=O)c2ccccc2C1=O [MENADIONE] | 15.8 µM | – | Flu intensity (HaCaT [3]): 457.2; Flu intensity (HaCaT [5]): 431.9; Activity [6]: 2.1 µmol/L/min; Activity [8]: 1 µmol/L/min; Flu intensity (HaCaT [9]): 44 |
| O=C(OCc1cccs1)c1cc2c(o1)C(=O)c1ccccc1C2=O | 14.3 µM | – | – |
| CC(C)OC(=O)c1cc2c(o1)C(=O)c1ccccc1C2=O | 0.99 µM | – | – |
| COC(=O)c1cc2c(o1)C(=O)c1ccccc1C2=O | 0.92 µM | 190 mU/ml | – |
| O=C1c2ccccc2C(=O)c2occc21 | 3.85 µM | – | Flu intensity (HaCaT [3]): 601.1; Flu intensity (HaCaT [5]): 452.5; Activity [6]: 2.2 µmol/L/min; Activity [8]: 0.4 µmol/L/min; Flu intensity (HaCaT [9]): 13 |
| CC(C)C(=O)c1cc2c(o1)C(=O)c1ccccc1C2=O | 0.44 µM | – | – |
